The test system of one test is SW-620. The experiment in a line: Cytotoxicity against SW620 colon cancer cell line done for 72 h at 37 degree C with compound in MTS assay. It is filed as functional, cell-based, Homo sapiens. In a few lines:
(§1)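 Cells (2000–10000) seeded in RPMI-1640 for 24 h, then exponentially growing cells exposed to a range of concentrations (0.001–5 μM) for 72 h at 37 °C, 5% CO2. MTS (2 mg/mL) mixed with PMS (25 μM) added directly; after 3 h at 37 °C formazan absorbance read at 490 nm. IC50 taken from dose-response curves of percent growth versus untreated control.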
Background: Formazan colour is commonly taken as a measure of viable cells.

For the next test, the system named is K562. The experiment in a line: Cytotoxicity against K562 leukemia cell line done for 72 hr at 37 degree C with compound in MTS assay. It is filed as functional, cell-based, Homo sapiens. In a few lines: as §1

Data on nine compounds can be found in ChEMBL document CHEMBL1145165, “Syntheses and biological activities of disaccharide daunorubicins” (J Med Chem, 2005).

Where a name gives a salt, the structure may show the parent alone. A value given as a limit tells only on which side of the number the result lay.

As usually defined, the IC50 is the concentration needed to halve the response being measured.

On to `COc1cccc2c1C(=O)c1c(O)c3c(c(O)c1C2=O)C[C@@](O)(C(C)=O)C[C@@H]3OC1CC(N)C(OC2CC(C)(OC)C(O)C(C)O2)C(C)O1` (stereo partly drawn), for which the IC50 with SW-620 (Homo sapiens, SW-620, 72 h) was 11.4 nM; with K562 (Homo sapiens, K562, 72 h), 21 nM.
For `COc1cccc2c1C(=O)c1c(O)c3c(c(O)c1C2=O)C[C@@](O)(C(C)=O)C[C@@H]3OC1CC(N)C(OC2CC(O)C(O)C(CO)O2)C(C)O1` (stereo partly drawn) the same measures were more than 1000 nM and 1380 nM.
Turning to `COc1cccc2c1C(=O)c1c(O)c3c(c(O)c1C2=O)C[C@@](O)(C(C)=O)C[C@@H]3OC1CC(N)C(OC2OC(C)C(O)C(O)C2O)C(C)O1` (stereo partly drawn), the IC50 in the test on SW-620 (Homo sapiens, SW-620, 72 h) was more than 1000 nM; in the test on K562 (Homo sapiens, K562, 72 h) it was more than 4000 nM.
For the compound `COc1cccc2c1C(=O)c1c(O)c3c(c(O)c1C2=O)C[C@@](O)(C(C)=O)C[C@@H]3OC1CC(N)C(OC2CC(N=[N+]=[N-])C(O)C(C)O2)C(C)O1` (stereo partly drawn), the IC50 is 60.3 nM with SW-620 (Homo sapiens, SW-620, 72 h) and 31.3 nM in the test with K562 (Homo sapiens, K562, 72 h).
Take `COc1cccc2c1C(=O)c1c(O)c3c(c(O)c1C2=O)C[C@@](O)(C(C)=O)C[C@@H]3OC1CC(N)C(OC2CC(OC)C(O)C(C)O2)C(C)O1` (stereo in doubt; 1): the IC50 in the test on SW-620 (sw-620) stood at 18.2 nM; with K562 (Homo sapiens, K562, 72 h), 39.5 nM.
Consider `COc1cccc2c1C(=O)c1c(O)c3c(c(O)c1C2=O)C[C@@](O)(C(C)=O)C[C@@H]3OC1CC(N)C(OC2CC(OC)C(O)C(C)O2)C(C)O1` (stereo in doubt; 2), for which the values for the IC50 with SW-620 (sw-620) and in the test on K562 (k562) were 38.9 nM and 45.8 nM, respectively.
Regarding `COc1cccc2c1C(=O)c1c(O)c3c(c(O)c1C2=O)C[C@@](O)(C(C)=O)C[C@@H]3OC1CC(N)C(OC2CC(C)(O)C(O)C(C)O2)C(C)O1` (stereo in doubt; 3), the IC50 in the test with SW-620 (sw-620) came out at 21.7 nM; in the test with K562 (k562) it was 44.3 nM.
The matching figures for `COc1cccc2c1C(=O)c1c(O)c3c(c(O)c1C2=O)C[C@@](O)(C(C)=O)C[C@@H]3OC1CC(N)C(OC2CC(C)(O)C(O)C(C)O2)C(C)O1` (stereo in doubt; 4): more than 1000 nM and 1530 nM.
`COc1cccc2c1C(=O)c1c(O)c3c(c(O)c1C2=O)C[C@@](O)(C(C)=O)C[C@@H]3O[C@H]1C[C@H](N)[C@H](O)[C@H](C)O1` [DAUNORUBICIN HYDROCHLORIDE]: the IC50 with SW-620 (Homo sapiens, SW-620, 72 h) was found to be 8.6 nM; in the test on K562 (Homo sapiens, K562, 72 h) it was 15.6 nM.
